Screens from PubChem BioAssay.
This is one part of a sample in which hits are shown more often than they occur.
V-ATPase pH – alters yeast V-ATPase proton transport. S. cerevisiae, pHLuorin cytosolic pH fluorescence. response, % at 10 µM. 0.37% of 350,000 active. AID 504577; in the data active = response mostly above about 7.3%, no sharp cut-off; inactive = mostly below about 5.4%; also: actives read high
CHOP UPR activ – activators of apoptotic arm of unfolded protein response (CHOP); 0.34% of 330,000 active; CHO-CHOP luciferase reporter, UPR activation, luminescence; percent of tunicamycin response over DMSO baseline; activation, % at 10 µM;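 active = at 10 µM dose, activation of 40% or more, normalized to positive control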;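 also: 100% = tunicamycin at 10 µg/mL and 0% = DMSO alone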
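Test system: CHO CHOP reporter cells. Input: 500 CHO-CHOP cells per well. Medium: F12 with 10% FBS. Technique: luciferase luminescence. Measure: percent activation relative to tunicamycin control. Dosing: 10 µM compound, 0.5% DMSO. Timing: 16-18 h cell attachment, then 6 h compound exposure, 37 °C.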
XBP1 UPR activ – adaptive UPR (XBP1) activation | CHO-XBP1 luciferase reporter, IRE1-XBP1 UPR activation, luminescence; percent of tunicamycin response, DMSO as zero | activation, % at 20 µM | 0.33% of 330,000 active;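 active = versus positive control, 20 µM dose yields 30% or more activation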;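 also: 100% = tunicamycin at 10 µg/mL and 0% = DMSO only wells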
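Material: IRE1-XBP1 luciferase reporter CHO line / Quantity: one thousand reporter cells per well / Buffer or medium: F12 with 10% serum / Compound: 20 µM single concentration, DMSO 1% / Times: 6 h treatment, 37 °C / Detection: Steady-Glo luciferase glow luminescence, 10 min after reagent addition / Benchmarks: tunicamycin high, DMSO low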
CHOP inhibitor – blocks CHOP induction under ER stress. CHO-K1 CHOP-promoter luciferase, tunicamycin-induced, 15-18 h. inhibition, % at 10 µM. 3.8% of 220,000 active. AID 2732;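 active = compounds that reduced the stress-induced luciferase reporter signal by more than about 70% of percent inhibition, limit read from the data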;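 also: 0% = tunicamycin plus vehicle and 100% = wells without tunicamycin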
TbMetRS inhib – Trypanosoma brucei MetRS inhibition; purified T. brucei MetRS, ATP depletion, Kinase-Glo luminescence; AID 624268; 0.4% of 360,000 active; inhibition, % at 11.9 µM;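 active = inhibition above a per-plate cutoff of the control wells' mean inhibition plus 3 SD, cut at about 5.5% in these data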;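 also: 0% = DMSO wells median and 100% = median of wells with control inhibitor compound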
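Dosing: 11.9 µM compound single dose, 0.9% DMSO; Assay system: purified T. brucei MetRS enzyme; Measured by: Kinase-Glo luciferase luminescence reporting remaining unconsumed ATP; Schedule: 15 min plus 2 h at 25 °C.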
TbMetRS confirm – confirmation of Trypanosoma brucei MetRS inhibitors; inhibition, % at 11.9 µM; 93% of 1,400 active; T. brucei MetRS enzyme, luminescence (ATP depletion); AID 624412; shares compounds with TbMetRS inhib; in the data active = inhibition above about 7%
Jurkat tox – Jurkat T cell cytotoxicity for MetRS hits; shares compounds with TbMetRS inhib; inhibition, % at 8.3 µM; Jurkat cells viability, ATP luminescence; 12% of 1,400 active; AID 624413; in the data active = inhibition above about 15%;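 also: 0% = vehicle and 100% = reference inhibitor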
Tb MetRS inh FP – T. brucei MetRS inhibition, orthogonal assay; shares compounds with TbMetRS inhib; purified T. brucei MetRS, fluorescence polarization; inhibition, % at 11.9 µM; 44% of 1,400 active; AID 651607; in the data active = inhibition above about 17%;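 also: 0% = vehicle wells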
* marks the source's active call; other numbers are inactive results; x = not tested or not shown.

SMILES	V-ATPase pH	CHOP UPR activ	XBP1 UPR activ	CHOP inhibitor	TbMetRS inhib	TbMetRS confirm	Jurkat tox	Tb MetRS inh FP
O=C(COc1ccc(S(=O)(=O)N2CCOCC2)cc1)Nc1ccc(Br)cc1	0.2	-2.1	-4.0	x	17.6*	50.2*	16.8*	32.6*
Nc1nc2ccccc2n1CCOc1ccc(Br)cc1	0.2	-1.7	0.6	x	37.4*	51.2*	19.2*	33.8*
O=C(NCc1nc2ccccc2[nH]1)C1=C[C@@H](c2ccc(C(F)(F)F)cc2)C[C@@H](OCc2ccc(CO)cc2)O1	2.1	7.3	1.2	x	37.0*	78.6*	-0.5	49.0*
C=CCNC(=S)NNC(=O)COc1ccc2cc(Br)ccc2c1	-0.4	4.9	-1.8	-8.3	19.4*	46.5*	-0.7	23.6*
COc1ccc(C(C)NC(=O)Nc2ccc(C(C)=O)cc2)cc1OC (stereo not drawn)	3.6	-0.5	-4.0	x	0.5	x	x	x
O=C(NCc1nc2ccccc2[nH]1)C1=C[C@H](c2coc3ccccc3c2=O)C[C@H](OCc2ccc(CO)cc2)O1	-4.8	-1.0	-1.6	32.0	23.7*	58.1*	0.7	32.3*
CCCNC(=O)C1(C)CCCN(C(=O)c2cccc(C#N)c2)C1 (stereo not drawn)	x	x	x	x	-0.1	x	x	x
CCc1nc(Nc2ccc(F)cc2)c2oc3ccccc3c2n1	-1.6	2.7	16.5	x	-0.2	x	x	x
CCO[C@@H]1OC(C(=O)Nc2ccccc2)=C[C@H](c2csc3ccccc23)[C@H]1CCCO	-2.8	2.3	-0.4	-7.1	-0.2	x	x	x
O=C(COc1ccccc1-c1ccccc1)N/N=C/c1cccc2ccccc12	2.5	-1.4	15.8	35.0	-2.7	x	x	x
CCOc1cc(/C=C2\SC(=S)N(NS(=O)(=O)c3ccc(C)cc3)C2=O)ccc1O	-4.2	1.0	3.1	x	5.8*	11.1*	-4.3	31.9*
COc1cc(/C=N/Nc2nc3ccccc3[nH]2)cc(OC)c1O	-5.3	-1.7	-1.9	2.6	8.5*	14.4*	30.4*	32.6*
CCn1c(CNc2ccc(Cl)cc2)nnc1SCC(=O)OC1CCCCC1	-0.5	1.6	-1.2	30.8	-0.8	x	x	x
Cc1ccc(S(=O)(=O)N2CC3CCCN3c3ccc(C(F)(F)F)cc32)cc1 (stereo not drawn)	6.4	-1.3	-0.3	55.0	-1.1	x	x	x
CC1CCCCC1NC(=O)c1ccc(-n2cncn2)c([N+](=O)[O-])c1 (stereo not drawn)	-3.3	-0.6	1.0	x	36.7*	73.2*	-6.8	41.2*
O=C1[C@@H]2Cc3c([nH]c4ccccc34)C(c3ccc([N+](=O)[O-])cc3)N2C(=O)CN1C1CC1 (stereo partly drawn)	-1.0	-2.3	-4.5	x	9.4*	20.1*	8.6	7.8
O=C(NCCC1=CCCCC1)c1ccc(-n2cncn2)c([N+](=O)[O-])c1	2.7	-1.4	1.7	x	14.7*	32.5*	-1.2	19.8*
CCCCN1C[C@H](c2ccc(OC)cc2)[C@@H](CC(=O)Nc2ccc(Br)cc2)C1=O	0.3	x	x	x	44.8*	67.6*	8.7	34.0*
COc1cc(NC(C)=O)c2ncccc2c1[N+](=O)[O-]	1.0	0.1	0.8	29.7	11.5*	22.7*	-5.8	3.4
O=C(CCc1nc2ccccc2[nH]1)Nc1ccc2c(c1)OCO2	12.3	3.5	2.3	26.1	1.4	x	x	x
O=C(NCc1ccco1)/C(=C/c1ccc(C(F)(F)F)cc1)c1nc2ccccc2[nH]1	-0.3	7.9	4.1	88.7*	7.7*	5.0	29.9*	-2.8
O=C(C[C@H]1C(=O)N(c2ccccc2)C[C@@H]1Cc1ccccc1)Nc1ccc(Br)cc1	-1.8	x	x	x	7.6*	18.1*	2.6	11.0
COc1ccccc1CNC(=S)Nc1ccc(S(N)(=O)=O)cc1	3.6	2.5	-0.1	x	-0.8	x	x	x
O=C(Nc1cccc2ccccc12)c1ccc2sc([C@@H]3O[C@H](CO)[C@H](O)[C@H](O)[C@H]3O)nc2c1	x	x	x	x	-0.5	x	x	x
c1ccc(Nc2ccnc(Nc3ccccc3)n2)cc1	5.6	6.0	2.8	43.5	10.0*	23.9*	14.0	14.1
